In data set [1] the test system is HepG2. In words: Cytotoxicity against human HepG2 cells at 80 uM after 24 hrs by MTT assay. Format: cell-based. To be noted: hepg2, 24 h.
Data set [2] addresses T1, Nuclear factor erythroid 2-related factor 2 (Homo sapiens) (UniProt Q16236).
T1 sequence (whole entry): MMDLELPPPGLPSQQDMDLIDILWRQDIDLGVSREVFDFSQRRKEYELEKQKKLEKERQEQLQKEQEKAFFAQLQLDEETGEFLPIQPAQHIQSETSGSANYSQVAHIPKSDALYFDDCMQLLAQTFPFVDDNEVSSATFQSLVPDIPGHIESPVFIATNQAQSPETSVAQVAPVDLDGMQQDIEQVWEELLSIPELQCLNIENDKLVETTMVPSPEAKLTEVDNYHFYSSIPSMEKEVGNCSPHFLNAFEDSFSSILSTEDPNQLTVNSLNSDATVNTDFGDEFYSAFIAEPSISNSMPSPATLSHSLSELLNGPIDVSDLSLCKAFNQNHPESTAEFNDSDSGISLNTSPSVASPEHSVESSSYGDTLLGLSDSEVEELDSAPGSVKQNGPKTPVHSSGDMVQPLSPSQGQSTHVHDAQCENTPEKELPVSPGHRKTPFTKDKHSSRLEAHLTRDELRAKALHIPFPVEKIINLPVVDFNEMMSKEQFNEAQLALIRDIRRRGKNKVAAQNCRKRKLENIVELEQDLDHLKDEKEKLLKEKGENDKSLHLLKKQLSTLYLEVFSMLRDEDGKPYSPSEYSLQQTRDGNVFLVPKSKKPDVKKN
Description: Activation of Nrf2 in human HepG2-ARE-C8 cells assessed as induction of ARE-mediated luciferase activity at 0.01 uM after 24 hrs by luciferase reporter gene assay relative to control. Format: cell-based. Put shortly: (§1)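 HepG2-ARE-C8 cells stably carrying ARE-luciferase, grown in DMEM with 10% FBS at 37 °C and 5% CO2. Seeded at 5 × 10^4 cells/well, left overnight, then given compound diluted from a 10 mM DMSO stock for 24 h. Cells lysed and luciferase read as RLU. Inductivity = (RLUtest − RLUblank)/(RLUcontrol − RLUblank), with DMSO as control. Mean ± SEM of three experiments.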
Background: A reporter such as luciferase makes a cellular process visible.

For data set [3], the system named is L02. Description: Cytotoxicity against human LO2 cells at 160 uM after 24 hrs by MTT assay. The data set is classed as cell-based. As to conditions: l02, 24 h. Summed up:
(§2)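 LO2 cells plated for 12 h, then treated for 24 h with 0, 0.2, 2, 20, 40, 80 or 160 μM compound diluted in medium from a DMSO stock. MTT (5 mg/mL stock) added for 4 h, formazan dissolved in DMSO, A570 read. Viability computed from OD relative to DMSO control and blank. Mean ± SD of three experiments.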

The target of data set [4] is T1, Nuclear factor erythroid 2-related factor 2 (Homo sapiens). In words: Activation of Nrf2 in human HepG2-ARE-C8 cells assessed as induction of ARE-mediated luciferase activity at 40 uM after 24 hrs by luciferase reporter gene assay relative to control. Format: cell-based. Summed up:
as §1

For data set [5] the target is unchanged. Description: Activation of Nrf2 in human HepG2-ARE-C8 cells assessed as induction of ARE-mediated luciferase activity at 20 uM after 24 hrs by luciferase reporter gene assay relative to control. Format: cell-based. Summed up: as §1
Data set [6] has the same target. Description: Activation of Nrf2 in human HepG2-ARE-C8 cells assessed as induction of ARE-mediated luciferase activity at 1 uM after 24 hrs by luciferase reporter gene assay relative to control. Format: cell-based. Put shortly:
as §1

For data set [7] the target is unchanged. In words: Activation of Nrf2 in human HepG2-ARE-C8 cells assessed as induction of ARE-mediated luciferase activity at 0.1 uM after 24 hrs by luciferase reporter gene assay relative to control. The data set is classed as cell-based. Summed up:
as §1

The test system of data set [8] is L02. In words: Hepatoprotective activity against APAP-induced cell injury in human LO2 cells assessed as increase in cell viability at 20 uM pretreated for 24 hrs followed by APAP treatment measured after 24 hrs by MTT assay. Format: functional. Summed up:
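LO2 cells plated for 12 h and pretreated for 24 h with 5, 10 or 20 μM compound. One arm was first transfected with 50 nM Nrf2 siRNA before receiving 20 μM compound. Medium then replaced with medium containing 8 mM APAP for 24 h. Viability by MTT at A570. Mean ± SD of three experiments.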

The nature of data set [9]: Intrinsic aqueous solubility of the compound by potentiometric titration method. Format: physicochemical. Put shortly:
(§3)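 Intrinsic aqueous solubility and logD at pH 7.4 determined by Avdeef-Bucher potentiometric titration on a pION Gemini Profiler.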

A short description of data set [10]: Lipophilicity, log D of the compound at pH 7.4 by potentiometric titration method. The data set is classed as physicochemical. As to conditions: buffer. Summed up:
as §3

Data set [11] concerns the target T1, Nuclear factor erythroid 2-related factor 2 (Homo sapiens). Description: Activation of Nrf2 in human HepG2-ARE-C8 cells assessed as induction of ARE-mediated luciferase activity at 80 uM after 24 hrs by luciferase reporter gene assay relative to control. Format: cell-based. Put shortly:
as §1

In data set [12] the test system is L02. In words: Cytotoxicity against human LO2 cells up to 160 uM after 24 hrs by MTT assay. The data set is classed as cell-based. To be noted: l02, 24 h. Put shortly: as §2
For orientation: Tetrazolium dyes change colour on reduction, which living cells bring about.

The target of data set [13] is T1, Nuclear factor erythroid 2-related factor 2 (Homo sapiens). Description: Activation of Nrf2 in human HepG2-ARE-C8 cells assessed as induction of ARE-mediated luciferase activity at 2 uM after 24 hrs by luciferase reporter gene assay relative to control. Format: cell-based.
Data set [14] has the same target. Description: Activation of Nrf2 in human HepG2-ARE-C8 cells assessed as induction of ARE-mediated luciferase activity at 0.02 uM after 24 hrs by luciferase reporter gene assay relative to control. Format: cell-based.
For data set [15] the target is unchanged. In words: Activation of Nrf2 in human HepG2-ARE-C8 cells assessed as induction of ARE-mediated luciferase activity at 0.2 uM after 24 hrs by luciferase reporter gene assay relative to control. The data set is classed as cell-based.

Structures are written as SMILES. Values after ≈ are worked out from the molar mass of the structure shown. Active and inactive are the calls of the source. No cut-off for these calls is given here.

As for `Fc1ccc(-c2nc(-c3ccc4nc[nH]c4c3)no2)cc1`, the values for the Activity result in data set [1], in [2] and in [3] were “Non-Toxic”, 1.57 and “<= 20%”, respectively.
Consider `CN(C)C=O`, for which the Activity in data set [4] was found to be 2.97; in data set [2], 0.82; in data set [5], 1.65; in data set [6] it was 1.1; in [7], 1. For the same compound, the result in data set [8] was Active.
As a reminder, the solubility is the concentration that dissolves in the medium under given conditions. One may read the logD as lipophilicity at a set pH, counting ionised and neutral species. `Cc1cccc(-c2noc(-c3ccc(F)c(F)c3)n2)n1`: the Activity in data set [4] is 4.46; in data set [1] it was “Non-Toxic”; in [2], 1.16; in data set [5], 3.96; in [6] it was 2.65; in data set [11], 5.68. In addition, the Activity in data set [7] was determined as 1.08. In data set [9], the concentration in solution (solubility) came to 200 µM (≈ 54.6 µg/mL). The same compound displayed a log distribution coefficient (logD) in data set [10] of 2.86.
In the case of `Fc1ccc(-c2nc(-c3ccc(-c4ccccc4)cc3)no2)cc1F`, the Activity in data set [4] is 10.8; in data set [1], “Non-Toxic”; in [2], 1.15; in data set [5] it was 8.54; in data set [6], 6.75; in [11], 14.7. Also, the Activity in data set [7] is 1.25. In data set [9], the concentration in solution (solubility) was 16 µM (≈ 5.35 µg/mL). Further, the logD in [10] amounted to 4.75.
As to `Cc1ccc(-c2noc(-c3ccc(F)c(F)c3)n2)cc1`, the Activity was 6.62 in data set [4]; “Non-Toxic” in data set [1]; 0.67 in data set [2]; 2.51 in data set [5]; 1.85 in [6]; 10.2 in data set [11]. Besides, the Activity in [7] was found to be 1.22. This compound also came in with a solubility in data set [9] of 35 µM (≈ 9.53 µg/mL). In data set [10], this compound came in with a logD of 4.16.
Consider `Fc1ccc(-c2nc(-c3ccc4nc[nH]c4c3)no2)cc1F`, for which the Activity was 42.6 in data set [4]; “Non-Toxic” in data set [1]; 1.46 in data set [2]; 24 in data set [5]; 12.3 in data set [6]; “<= 20%” in data set [3]. For the same compound, the Activity in data set [11] came to 49.9; in data set [7], 6.21. Moreover, the concentration in solution in data set [9] (solubility) came to 99 µM (≈ 29.5 µg/mL). In addition, the logD in [10] was 3.3.
For the compound `COc1cccc(-c2noc(-c3ccc(F)c(F)c3)n2)c1`, the Activity was 15.2 in data set [4]; “Non-Toxic” in data set [1]; 1.63 in [2]; 14.2 in data set [5]; 5.35 in data set [6]; 16.4 in data set [11]. Besides, in data set [7], the Activity is 1.87. Also, the concentration in solution in data set [9] (solubility) was 86 µM (≈ 24.8 µg/mL). Besides, the logD in [10] was found to be 3.91.
Consider `Fc1ccc(-c2nc(-c3ncccn3)no2)cc1F`, for which the Activity in data set [4] was 2.95; in data set [1], “Non-Toxic”; in data set [2] it was 0.92; in [5], 2.05; in data set [6], 1.07; in [11], 5.82. The Activity in data set [7] is 1.06.
`Fc1ccc(-c2noc(-c3ccc(F)c(F)c3)n2)nc1`: the Activity was 5.79 in data set [4]; “Non-Toxic” in data set [1]; 0.96 in data set [2]; 2.95 in data set [5]; 2.17 in data set [6]; 6.35 in data set [11]. For the same compound, the Activity in [7] was found to be 1.97.
For `Cc1ccnc(-c2noc(-c3ccc(F)c(F)c3)n2)c1`, the Activity in data set [4] was 9.76; in data set [1] it was “Non-Toxic”; in data set [2], 0.63; in data set [5], 8.96; in data set [6] it was 2.04; in data set [11], 10.6. Besides, the Activity in data set [7] is 1.06. The solubility in data set [9] was found to be 220 µM (≈ 60.1 µg/mL). In [10], this compound registered a logD of 2.65.
With `Fc1ccc(-c2nc(-c3ccc(Br)cc3)no2)cc1F`, the Activity is 12.2 in data set [4]; “Non-Toxic” in data set [1]; 2.68 in data set [2]; 8.65 in [5]; 4.49 in data set [6]; 18.2 in data set [11]. Moreover, the Activity in data set [7] stood at 3.78. Further, the solubility in data set [9] stood at 77 µM (≈ 26 µg/mL). For the same compound, the logD in data set [10] came to 3.91.
As to `Fc1cccc(-c2noc(-c3ccc(F)c(F)c3)n2)c1`, the Activity in data set [4] is 3.45; in [1], “Non-Toxic”; in data set [2], 0.92; in data set [5], 2.76; in [6], 2.05; in [11], 5.46. Further, the Activity in data set [7] was found to be 1.81.
For the compound `Fc1ccc(-c2nc(-c3ccc(Cl)cc3)no2)cc1F`, the Activity in data set [4] is 8.29; in data set [1] it was “Non-Toxic”; in [2], 2.85; in data set [5] it was 7.65; in data set [6], 3.85; in data set [11], 9.95. Further, in data set [7], the Activity is 3.06.
In the case of `Fc1ccc(-c2nc(-c3ccc4nc[nH]c4c3)no2)c(Cl)c1`, the Activity is 14.7 in [4]; “Non-Toxic” in data set [1]; 0.68 in data set [2]; 11.8 in data set [5]; 4.22 in data set [6]; 18.3 in [11]. Further, the Activity in data set [7] was determined as 2.98.
For `Fc1ccc(-c2nc(-c3ccc4nc[nH]c4c3)no2)c(Br)c1`, the Activity was 21.6 in [4]; “Non-Toxic” in [1]; 1.01 in data set [2]; 12.1 in data set [5]; 4.18 in [6]; 25.1 in data set [11]. In [7], the Activity was 2.65.
For `Fc1ccc(-c2noc(-c3ccc(F)c(F)c3)n2)cc1F`, the Activity in data set [4] was 2.68; in data set [1] it was “Non-Toxic”; in data set [2], 1.42; in data set [5], 1.73; in [6] it was 1.73; in data set [11] it was 2.56. Besides, the Activity in [7] amounted to 1.36.
On to `CC(C)(C)c1ccc(-c2noc(-c3ccc(F)c(F)c3)n2)cc1`, for which the Activity in data set [4] is 13.2; in data set [1], “Non-Toxic”; in data set [2], 1.35; in [5], 8.35; in data set [6] it was 2.91; in [11], 24. For the same compound, in [7], the Activity is 2.88. In data set [9], this compound registered a solubility of 91 µM (≈ 28.6 µg/mL). This compound also showed a logD in [10] of 3.92.
On to `CC(C)(C)c1cc(O)ccc1O` [E319], for which the Activity in [4] was 2.14; in data set [5], 1.41; in [12], “<= 7%”; in data set [13] it was 1.24; in data set [14], 1.18; in data set [11], 5.27. For the same compound, the Activity in [15] is 1.25. Further, in [8], the result was Active.

For the origin of these results see ChEMBL document CHEMBL4265908, “Structure-activity and structure-property relationships of novel Nrf2 activators with a 1,2,4-oxadiazole core and their therapeutic effects on acetaminophen (APAP)-induced acute liver injury” (Eur J Med Chem, 2018).
